Data set [1] can be described thus: melting temperature; fluorescence melt of hairpins on a sequencing array, two-state fit, raised by 9.35 °C to match UV melts. As to conditions: sodium 0.088 M. In outline: (§1)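 With Cy3 and quencher oligos annealed, library hairpins on a sequenced MiSeq flow cell were imaged for Cy3 fluorescence in 50 mM Na-HEPES pH 8.0, 25 mM NaCl, in 2.5 °C steps up to 60 °C. Melting temperature and folding enthalpy were derived from bootstrapped two-state fits of signals normalised to pre-quench Cy3 and to control constructs. Four replicates were combined by inverse variance, with fitted temperatures raised by 9.35 °C to match UV melts.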

Data set [2] in a line: folding enthalpy; higher = less favourable; fluorescence melt of hairpins on a sequencing array, two-state fit. As to conditions: sodium 0.088 M. The method, boiled down: as §1

GCAGTGCGAAAGCCCTGC ((((.((....)).)))): in data set [1], the Tm stood at 61.8 °C. Besides, the folding enthalpy in data set [2] is -32.8 kcal/mol.

Turning to GCAGTGCGAAAGCGATGC (((..((....))..))), the Tm in data set [1] was determined as 62.4 °C. Moreover, the folding enthalpy in data set [2] was -30.6 kcal/mol.

Take GCAGTGCGAAAGCTCCGC ((.(.((....)).).)): in data set [1], the Tm was 47.9 °C. The folding enthalpy in data set [2] is -11.9 kcal/mol.

Turning to GCAGTGGAAACACTGC ((((((....)))))), the Tm in data set [1] was determined as 68.5 °C. The folding enthalpy in data set [2] is -32.9 kcal/mol.

For the sequence GCAGTGGCGAAAGCCTGC (((..(((....)))))), in data set [1], the Tm came out at 58.3 °C. In addition, the folding enthalpy in data set [2] was -19.3 kcal/mol.

For the sequence GCAGTGGGAAACTACTGC (((((.(....).))))), the Tm in data set [1] stood at 54.2 °C. For the same sequence, the folding enthalpy in data set [2] is -37.9 kcal/mol.

As for GCAGTTGAAAAACTGC ((((((....)))))), the Tm in data set [1] was 58.9 °C. Also, the folding enthalpy in data set [2] was -37.8 kcal/mol.

For the sequence GCAGTTGGAAACAACTAC (.(((((....))))).), the Tm in data set [1] is 37.5 °C. Moreover, in data set [2], the folding enthalpy is -17.1 kcal/mol.

Take GCATAAGGAAACTTATGC (((((((....))))))): the Tm in data set [1] was determined as 54.7 °C. Further, the folding enthalpy in data set [2] was -39.1 kcal/mol.

As to GCATACCGAAAGGTCTGC (((.(((....))).))), in data set [1], the Tm is 51.4 °C. In data set [2], the folding enthalpy is -33.5 kcal/mol.

GCATACGAAAGTATGTGC ((((((....)))..))): the Tm in data set [1] is 52.2 °C. Besides, in data set [2], the folding enthalpy is -23 kcal/mol.

Turning to GCATACGCGAAAGCGTGC (((..(((....)))))), the Tm in data set [1] came to 48.7 °C. Besides, in data set [2], the folding enthalpy was -10.8 kcal/mol.

As to GCATACGGAAACATATGC (((((.(....).))))), in data set [1], the Tm was found to be 37 °C. Besides, in data set [2], the folding enthalpy is -24.4 kcal/mol.

Consider GCATACGGAAACGCATGC ((((.((....)).)))), for which the Tm in data set [1] was determined as 48.5 °C. Further, the folding enthalpy in data set [2] was -34.5 kcal/mol.

On to GCATACGGAAACGTACGC ((.((((....)))).)), for which, in data set [1], the Tm was 44.2 °C. Also, the folding enthalpy in data set [2] was -31.4 kcal/mol.

Regarding GCATACGGAAACGTATAC (.(((((....))))).), the Tm in data set [1] worked out at 34.9 °C. The folding enthalpy in data set [2] is -16.9 kcal/mol.

As for GCATACGGAAACGTGTGC (((.(((....))).))), the Tm in data set [1] was found to be 55 °C. In data set [2], the folding enthalpy is -50.6 kcal/mol.

GCATAGCGAAAGCCTTGC (((..((....))..))): the Tm in data set [1] came out at 36.9 °C. For the same sequence, the folding enthalpy in data set [2] was -13.9 kcal/mol.

Consider GCATAGCGAAAGCGCTGC (((..((....))..))), for which the Tm in data set [1] amounted to 51.3 °C. The folding enthalpy in data set [2] is -16.5 kcal/mol.

Consider GCATAGCGAAAGCTAGGC ((.((((....)))).)), for which the Tm in data set [1] amounted to 67 °C. Further, the folding enthalpy in data set [2] was -27.1 kcal/mol.

Turning to GCATAGCGAAAGCTCAGC ((..(((....)))..)), the Tm in data set [1] was found to be 30.6 °C. Further, in data set [2], the folding enthalpy was -14.3 kcal/mol.

Take GCATAGCGAAAGCTCCGC ((..(((....)))..)): in data set [1], the Tm came to 32.6 °C. The folding enthalpy in data set [2] was -8.77 kcal/mol.

As to GCATAGCGAAAGCTTAGC ((..(((....)))..)), the Tm in data set [1] was determined as 41.6 °C. Besides, in data set [2], the folding enthalpy is -16.2 kcal/mol.

Consider GCATAGCGAAAGCTTGC (((.(((....)))))), for which the Tm in data set [1] came to 54.3 °C. For the same sequence, in data set [2], the folding enthalpy was -22.5 kcal/mol.

As to GCATAGCGAAAGCTTGGC ((..(((....)))..)), the Tm in data set [1] came out at 41.9 °C. Further, the folding enthalpy in data set [2] is -18.6 kcal/mol.

As to GCATAGGGAAACCCATGC ((((.((....)).)))), the Tm in data set [1] worked out at 45.5 °C. In addition, the folding enthalpy in data set [2] is -29.9 kcal/mol.

Consider GCATAGGGAAACCTATAC (.(((((....))))).), for which, in data set [1], the Tm is 27.8 °C. Further, in data set [2], the folding enthalpy is -14.4 kcal/mol.

As to GCATAGGGAAACTTATGC (((((.(....).))))), the Tm in data set [1] came out at 41.6 °C. Further, the folding enthalpy in data set [2] was -29.2 kcal/mol.

In the case of GCATAGTCGAAAGACTGC (((..(((....)))))), the Tm in data set [1] was 43.1 °C. For the same sequence, the folding enthalpy in data set [2] was -15.2 kcal/mol.

On to GCATATGGAAACATATGC (((((((....))))))), for which the Tm in data set [1] was 56.3 °C. The folding enthalpy in data set [2] is -41.6 kcal/mol.
